This is a sample that favours compounds with a hit; in the whole collection about 5.1% have one here.
NF-kB neuron act: compounds increasing NF-kB expression in human neuronal cells. NF-kB reporter expression; hits give high values. fold change at 12.5 µM. hit rate 1.6% among 190,000. AID 1239; in the data active means fold change above about 3.3
STAT3 inh: inhibitors of IL-6 induced STAT3 signaling | U3A cells, IL-6 STAT3-luciferase reporter, luminescence; host cell line lacks STAT1 | inhibition, % at 5.5 µM | hit rate 0.89% among 190,000 | AID 862;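 active means inhibition above the mean inhibition across all screened compounds plus 3 SD, cut at about 44% in these data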;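 further: 0% = DMSO only wells and 100% = 100 µM nifuroxazide control wells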
STAT1 act-1: increases IFN-gamma driven STAT1 reporter signal; hit rate 2.6% among 200,000; NIH 3T3 STAT1-luciferase reporter, luminescence; 100% = IFN-gamma alone, no compound; activation (% of control), % at 5.5 µM;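 active means activation above the screen-wide mean activation plus 3 SD, cut at about 130% in these data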;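 further: raw ratio to IFN-gamma control signal so 100% means no change and 0% no light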
APP 5'UTR act: APP 5'UTR luciferase reporter activation | SH-SY5Y APP 5'UTR luciferase reporter, luminescence; zero percent = DMSO vehicle wells | activation, % at 2 µM | hit rate 1% among 190,000 | AID 1276;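 active means activation above a set limit, based on mean plus 3 SD of controls, cut at about 140% in these data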
STAT3 act-1: STAT3 signaling activation; U3A cells, IL-6 STAT3-luciferase reporter, luminescence; 100% = signal with IL-6 EC80 alone; hit rate 0.91% among 190,000; activation (% of control), % at 5.6 µM; AID 871;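 active means activation above the screen-wide mean of compound activation plus 3 SD, cut at about 130% in these data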;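 further: 0% = background luminescence of wells with medium and substrate only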
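System – human U3A cells carrying STAT3-luciferase construct · Probe or stimulus – Interleukin-6, 33 ng/mL · Schedule – compound 1 h, then IL-6 6 h at 37 °C · Signal – luminescence from STAT3-driven luciferase reporter · Evaluation – percent of IL-6-only median luminescence · Benchmarks – IL-6-only high control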
STAT1 blocker: inhibitors of IFN-gamma induced STAT1 signaling. NIH 3T3 STAT1-luciferase reporter, luminescence. inhibition, % at 5.5 µM. hit rate 0.35% among 200,000. AID 920;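 active means inhibition above a set limit, the mean inhibition across all tested compounds plus 3 SD, cut at about 34% in these data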;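 further: 0% = IFN-gamma with DMSO and 100% = IFN-gamma with 300 µM nifuroxazide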
STAT3 act-2: confirmation of STAT3 signaling activators; shares compounds with STAT3 act-1; U3A STAT3-luciferase reporter, IL-6 potentiation, luminescence; U3A cells lack STAT1; 100 means same as IL-6 alone; potentiation (% of control), % at 5.7 µM; hit rate 64% among 1,200;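 active means percent activation of the STAT3 luciferase reporter above a set limit taken from the earlier primary screen, cut at about 130% in these data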;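 further: 0% = background signal of medium plus substrate and 100% = median of IL-6 with DMSO wells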
NFkB act STAT3ct: counter-screen for STAT3 activators: NF-kappaB activation. shares compounds with STAT3 act-1. human cells, NF-kappaB reporter activation. activation (% of control), % at 5.7 µM. hit rate 11% among 1,200. AID 1309; in the data active means activation above about 120%;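 further: reporter induced by TNF-alpha stimulation; 100% = median of stimulated DMSO wells and 0% = no signal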
STAT1 act-2: counter-screen for STAT3 activators: STAT1 activation. shares compounds with STAT3 act-1. NIH 3T3 STAT1-luciferase reporter, IFN-gamma, luminescence. activation (% of control), % at 5.7 µM. hit rate 13% among 1,200. AID 1318;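 active means activation above the solvent-only control well mean plus 3 SD, set per screening run, cut at about 120% in these data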;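 further: 100% = IFN-gamma with DMSO median signal so 100% means no change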
Active calls of the source: *; · = no result given.

SMILES	NF-kB neuron act	STAT3 inh	STAT1 act-1	APP 5'UTR act	STAT3 act-1	STAT1 blocker	STAT3 act-2	NFkB act STAT3ct	STAT1 act-2
COc1cccc2sc(Nc3nnc(-c4ccc(F)cc4)o3)nc12	0.99	-60	104	10	159*	-4	148*	111	109
O=C(N/N=C/c1ccc(-c2cccc([N+](=O)[O-])c2)o1)c1cccs1	1.1	-35	112	9	137*	-13	125	113	107
CCn1c(=O)c(C(=O)Nc2ccsc2C(=O)OC)c(O)c2ccccc21	1.6	-52	99	-10	138*	1	151*	94	102
O=C(NCCCn1ccnc1)c1cc2c(s1)CCCCC2	0.8	0	105	-8	101	-6	·	·	·
OCC1(Cc2ccccc2)CCN(Cc2cnc(-c3cccc4ccccc34)nc2)CC1	1.2	5	107	-1	97	-9	·	·	·
COC(=O)C(NC=O)C(O)(Cc1ccccc1)C(F)(F)F (stereo not drawn)	1.6	-63	98	0	158*	2	152*	106	101
CC(=O)N1CCC(=NNc2nc3ccccc3[nH]2)CC1	0.9	-55	127	124	143*	-29	144*	112	110
O=C(CCN1C(=O)C2C3C=CC(C4CC34)C2C1=O)Oc1cccc2cccnc12 (stereo not drawn)	1.1	6	97	0	101	3	·	·	·
Cc1sc(NC(=O)c2oc3ccccc3c2C)c(C#N)c1C	1.4	6	102	15	96	0	·	·	·
CCN(CCNC(=O)Cn1cc2c(n1)CCCC2)c1ccccc1	1.2	-2	98	5	101	-1	·	·	·
CCCNC(=O)C(C)n1c2ccccc2c2nc(=O)cc(C)n21 (stereo not drawn)	1	9	96	3	100	5	·	·	·
CCOc1ccccc1C(=O)NN1C(=O)CCC1=O	0.96	-43	97	6	143*	3	155*	102	107
CC(=O)Nc1c(Cl)n(C(C)=O)c2ccccc12	1.1	-91	91	12	175*	10	159*	103	94
O=C(/C=C/NNC(=O)c1cccc(Br)c1)c1cccc(Br)c1	0.87	4	118	·	103	-19	·	·	·
O=C(NCCCn1ccnc1)c1cn(-c2ccccc2)nc1-c1ccccc1	0.47	0	107	-3	100	-5	·	·	·
CSc1nc(O)c(/C=C2\C=Nc3ccccc32)[nH]1	1.5	-45	121	5	138*	-23	146*	112	123*
Oc1ccc(Cl)cc1-c1cc(-c2ccccc2)n[nH]1	1.8	-52	111	36	148*	-12	142*	114	125*
O=S(=O)(Nc1nc2ccccc2s1)c1ccc(Cl)s1	0.96	-45	97	8	138*	3	121	105	102
Clc1cccc(Cl)c1Cn1cnc2c(N3CCCCCC3)ncnc21	0.91	-41	103	16	138*	-4	139*	105	103
C=CCn1cc(Cl)c(=O)n(CC=C)c1=O	1.2	4	101	-7	99	-1	·	·	·
CC(C)c1nc(CNC(=O)CCc2nnc(-c3ccsc3)o2)cs1	1.7	-2	113	0	108	-16	·	·	·
CC(C)Oc1ccc(C(=O)Nc2ccc(N3CCCC3)cc2)cc1	2.8	20	99	2	88	1	·	·	·
CCc1ccc(-c2ccc(SCC(=O)Nc3nnc(C)s3)nn2)cc1	3	23	119	85	85	-22	·	·	·
O=c1c2cnn(-c3ccccc3)c2nc(-c2ccco2)n1-c1ccccc1	0.45	30	103	11	78	-4	·	·	·
Cc1ccc(-c2nnn(CC(=O)N(c3ccccc3F)C(C(=O)NCC3CCCO3)c3c[nH]c4ccccc34)n2)cc1 (stereo not drawn)	0.8	-48	100	5	145*	0	129	100	100
SMILES	NF-kB neuron act	STAT3 inh	STAT1 act-1	APP 5'UTR act	STAT3 act-1	STAT1 blocker	STAT3 act-2	NFkB act STAT3ct	STAT1 act-2
CCC(C)(C)n1nnnc1CN1CCc2ccccc21	1.2	-53	100	-3	145*	-4	126	105	103
CCNC(=S)N1CCN(S(=O)(=O)c2ccccc2C(F)(F)F)CC1	0.8	6	86	-17	95	16	·	·	·
COc1ccc(Br)cc1C(=O)Nc1ccccc1-c1ccccc1	0.85	-48	96	2	138*	4	135*	102	96
Cc1nc2ccccc2c2oc(C(=O)NCc3ccccn3)cc12	0.39	20	91	-6	87	8	·	·	·
O=C/C(=C\Nc1ccccn1)c1nc2ccccc2o1	0.81	-66	99	12	158*	1	144*	114	100
CCOCC(=O)N1CCc2ccccc21	1.5	-60	100	10	151*	-1	139*	103	97
CCOC(=O)N1CCN(C(=O)c2ccc3nc4ccsc4c(=O)n3c2)CC1	1	-45	104	11	137*	-3	134*	100	100
CSCc1ccc(C(=O)NCc2ccc(C)cc2)cc1	1.2	-12	106	-1	108	-6	·	·	·
CC1CC(C)CN(C(=O)CSC2=Nc3ccccc3C3=NC(Cc4c[nH]c5ccccc45)C(=O)N23)C1 (stereo not drawn)	1	-48	108	0	140*	-8	129	105	109
Cc1ccc(OC(=O)c2oc3ccc(F)cc3c2C)c(C)c1	2.8	-67	95	1	159*	6	137*	110	94
Cc1cc(C)c2oc(-c3ccc(C)c(NC(=S)NC(=O)c4cccs4)c3)nc2c1	1.9	-81	107	39	165*	-8	147*	107	106
Cc1ccc(-c2nc3ccccc3o2)cc1NC(=S)NC(=O)c1cccs1	2.1	4	118	61	105	-20	·	·	·
Cc1ccc(-n2c(SCC(=O)Nc3ccc4cn[nH]c4c3)nnc2-c2ccco2)cc1	0.61	-54	94	-24	149*	10	143*	105	96
OCC1(Cc2ccccc2C(F)(F)F)CCN(Cc2ccccc2)CC1	0.98	-9	92	23	110	7	·	·	·
COc1ccccc1CNC(=O)/C=C/c1ccc(S(=O)(=O)N2CCOCC2)cc1	0.82	4	97	-17	101	2	·	·	·
CC1COc2ccccc2N1C(=O)c1ccc(Cl)nc1 (stereo not drawn)	1.6	-38	98	13	145*	2	136*	104	101
Clc1ccc(/C=C\c2nccc3c2[nH]c2ccccc23)cc1	1.4	-59	103	-5	148*	-4	145*	108	100
